PubChem BioAssay
Results filed as inconclusive are left out.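 How the source made its calls, unless noted: active means inhibition over a set limit, the all-compound mean plus 3 SD, in both replicate runs; inconclusive means over that limit in just one replicate run; inactive means at or under that limit in both runs.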

What was measured:
[1] = OD615 S. cerevisiae growth inhibition, permissive medium, pilot counter-assay, permissive growth control for S. cerevisiae lifespan shortening project (AID 705;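 active means growth inhibition above 25% in both replicates, a cutoff set 3 SD above the mean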); details: OD615, 24 h, at 10 µM, hits give high values
Procedure, shortened: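 Timing: 24 h exposure, 30 °C / Material: Saccharomyces cerevisiae strain carrying genetically modified DeaD replicative-lifespan system / Signal: OD at 615 nm / Compound: 10 µM single dose, 0.25% DMSO / Medium: SC raffinose/galactose permissive medium / Evaluation: reduction in yeast growth (OD615)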

[2] = Restrictive medium S. cerevisiae growth inhibition, OD615, pilot screen of yeast lifespan reduction project, restrictive growth control (AID 706;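 active means growth inhibition above a set limit, 3 SD over mean compound inhibition, in both replicates, cut at about 43% in these data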;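 further: modified DeaD lifespan yeast strain shifted to restrictive glucose medium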); details: OD615, 48 h, at 10 µM, hits give high values
Procedure, shortened: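 System: Engineered S. cerevisiae DeaD strain | Detection: OD615 | Buffer or medium: CSMM-D glucose medium | Doses: 10 µM compound, 0.25% DMSO | Timing: 4 h pre-growth plus 48 h compound exposure, 30 °C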

[3] = viability gain of MRP-1-high H69AR cells under doxorubicin, pilot screen, MRP-1 activator project, CellTiter-Glo, duplicate (AID 807;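 active means viability increase at or above a cutoff of the median across tested compounds plus 3 SD, cut at about 8.5% in these data, passing the limit was not always enough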;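 further: compound pretreatment 18-22 h then 72 h combined with doxorubicin; 0% = doxorubicin alone and 100% = vehicle without doxorubicin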); details: H69AR viability with doxorubicin, CellTiter-Glo luminescence; at 10 µM; hits give high values
[4] = growth suppression of beta-catenin knockout HCT116, pilot screen, human colon tumor cells (AID 823;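 active means cell viability at or below a set limit in both duplicate runs, the limit being the all-compound median minus 4 SD, cut at about 23% in these data, passing the limit was not always enough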;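 further: 0% = wells killed by 20 µM Hyamine and 100% = untreated DMSO cell wells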); details: CellTiter-Glo, 60 h, at 10 µM, hits give low values
[5] = growth suppression of PTEN-deleted HCT116, pilot screen, cell-based, HCT116 clonal line, CellTiter-Glo (AID 824;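 active means viability at or below 27.92% in each of two runs, the all-compound median minus 4 SD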;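 further: 0% = 20 µM Hyamine control and 100% = vehicle cell control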); details: 60 h, at 10 µM, hits give low values
[6] = inhibitors of the yeast RAM network, pilot screen, dse1pr::URA3 reporter, 5-FOA selection (AID 869);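 further: 0% = DMSO wells with no growth and 100% = 10 µM 1-NA-PP1 with full growth; RAM network block rescues cells from 5-FOA so hits raise OD615 growth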; details: S. cerevisiae dse1pr::URA3 5-FOA growth, OD615, 2 d; at 10 µM; hits give high values; strain carries analog-sensitive mutant Cbk1 kinase
[7] = RAM signaling pathway blockade in yeast – S. cerevisiae, Pdr1DBD-CYC8 efflux-inhibited sensitized strain, primary screen (AID 1298;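 active means RAM network inhibition above 8.4% in each of two replicates, 3 SD over the compound average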;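 further: 0% = DMSO untreated cells without growth and 100% = 10 µM 1-NA-PP1 full growth; higher means more yeast growth rescued from 5-FOA killing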); details: S. cerevisiae cbk1-as DSE1-URA3 strain, 5-FOA growth OD615, 2 d; at 50 µM; hits give high values

CCOc1ccc(N2C(=O)c3ccccc3C2O)cc1 (stereo not drawn)
inactive: growth inhibition [1] 6.33% | growth inhibition [2] 11.8% | viability increase [3] 1.68% | viability [4] 101% | viability [5] 87.5% | inhibition [6] -0.05% | RAM network inhibition [7] 2.58%

Cc1nc2ccccc2n1-c1ccccc1
inactive: growth inhibition [1] -0.46% | growth inhibition [2] 10.2% | viability increase [3] 0.08% | viability [4] 89.1% | viability [5] 96.4% | inhibition [6] 0.185% | RAM network inhibition [7] 4.25%

CC(=O)c1ccc(OCC(O)CN2CCCC(C)C2)cc1 (stereo not drawn)
inactive: growth inhibition [1] 5.32% | growth inhibition [2] -4.29% | viability increase [3] -0.81% | viability [4] 99.3% | viability [5] 96.7% | inhibition [6] 1.98% | RAM network inhibition [7] 5.23%

CCn1cc(C(=O)NC2CCCCCC2)c(=O)c2cc(S(=O)(=O)N3CCCCC3)ccc21
inactive: growth inhibition [1] -3.87% | growth inhibition [2] -20.1% | viability increase [3] -8.11% | viability [4] 72.2% | viability [5] 69.8% | inhibition [6] 0.625% | RAM network inhibition [7] 2.45%

CN(CCNC(=O)Cn1c(=O)sc2ccccc21)Cc1ccccc1
inactive: growth inhibition [1] -1.18% | growth inhibition [2] -7.1% | viability increase [3] -5.12% | viability [4] 77.7% | viability [5] 82.3% | inhibition [6] 1.27% | RAM network inhibition [7] -1.1%

CC1=C(C(=O)OCCOc2ccccc2)C(c2ccc(C)o2)C2=C(CC(C)(C)CC2=O)N1 (stereo not drawn)
inactive: growth inhibition [1] -17.6% | growth inhibition [2] -10.8% | viability increase [3] -0.88% | viability [4] 78.2% | viability [5] 78.6% | inhibition [6] 1.73% | RAM network inhibition [7] 7.5%

COc1ccc(Cc2nc(-c3ccc(Br)o3)no2)cc1OC
inactive: growth inhibition [1] -14.4% | growth inhibition [2] -3.81% | viability increase [3] -0.22% | viability [4] 92.2% | viability [5] 81.2% | inhibition [6] 0.995% | RAM network inhibition [7] 4.17%

CS(=O)(=O)N(CC(=O)NCc1ccco1)c1cc(C(F)(F)F)ccc1Cl
inactive: growth inhibition [1] 0.43% | growth inhibition [2] -4.23% | viability increase [3] -3.09% | viability [4] 99% | viability [5] 92.8% | inhibition [6] 0.68% | RAM network inhibition [7] 2.65%

COC(=O)c1ccccc1NC(=O)CSc1nc(N)cc(N)n1
inactive: growth inhibition [1] -11.6% | growth inhibition [2] 5.95% | viability increase [3] -2.46% | viability [4] 94.1% | viability [5] 98.3% | inhibition [6] 0.39% | RAM network inhibition [7] -0.05%

C=C(C)CSc1nc2c(cc1C#N)CCC2
inactive: growth inhibition [1] 9.43% | growth inhibition [2] 21.6% | viability increase [3] 1.11% | viability [4] 99.4% | viability [5] 99.1% | inhibition [6] 2.3% | RAM network inhibition [7] 1.58%

COCCn1c(SCCN2CCOCC2)nc2c1c(=O)[nH]c(=O)n2C
inactive: growth inhibition [1] -0.205% | growth inhibition [2] -4.84% | viability increase [3] 0.95% | viability [4] 104% | viability [5] 101% | inhibition [6] 1.45% | RAM network inhibition [7] 5.47%

O=C(NCCC1=CCCCC1)C1CCCN(S(=O)(=O)c2cccnc2)C1 (stereo not drawn)
inactive: growth inhibition [1] -1.48% | growth inhibition [2] 3.42% | viability increase [3] 0.1% | viability [4] 95.8% | viability [5] 101% | inhibition [6] 1.75% | RAM network inhibition [7] 1.4%

CCCCn1c(C(C)NC(=O)CC)nc2ccccc21 (stereo not drawn)
inactive: growth inhibition [1] -12.9% | growth inhibition [2] -3.19% | viability increase [3] -3.16% | viability [4] 92.2% | viability [5] 92.7% | inhibition [6] 0.01% | RAM network inhibition [7] -0.63%

CCCOc1ccc(C2c3c(oc4cc(C)c(C)cc4c3=O)C(=O)N2CCCN2CCOCC2)cc1 (stereo not drawn)
inactive: growth inhibition [1] 8% | growth inhibition [2] 1.72% | viability increase [3] -2.28% | viability [4] 81.9% | viability [5] 89% | inhibition [6] 0.075% | RAM network inhibition [7] 0.73%

CCCC(=O)NCCCCNC(=O)CCC
inactive: growth inhibition [1] 2.78% | growth inhibition [2] 2.44% | viability increase [3] -0.9% | viability [4] 96.4% | viability [5] 101% | inhibition [6] 0.09% | RAM network inhibition [7] 4.07%

Cc1nc2c3ccccc3n(CC(=O)c3ccc(F)cc3)c(=O)n2n1
inactive: growth inhibition [1] -13.8% | growth inhibition [2] -4.75% | viability increase [3] -2.79% | viability [4] 96.8% | viability [5] 94.7% | inhibition [6] 3.38% | RAM network inhibition [7] 3.78%

CCN1CCN(Cc2nc3c(c(=O)n(C)c(=O)n3C)n2Cc2ccc(Cl)cc2Cl)CC1
inactive: growth inhibition [1] -9.72% | growth inhibition [2] -16.2% | viability increase [3] -3.62% | viability [4] 99.1% | viability [5] 98.8% | inhibition [6] 0.615% | RAM network inhibition [7] 1.52%

Cc1ccc(-c2cc3c(nn2)-c2ccccc2C3=O)cc1
inactive: growth inhibition [1] -17% | growth inhibition [2] -5.93% | viability increase [3] -6.54% | viability [4] 53.4% | viability [5] 49.6% | inhibition [6] 4.56% | RAM network inhibition [7] 7.67%

CCOCCn1c(SCc2ccccc2)nc2c1c(=O)[nH]c(=O)n2C
inactive: growth inhibition [1] -16.6% | growth inhibition [2] -27.6% | viability increase [3] -1.41% | viability [4] 104% | viability [5] 96.7% | inhibition [6] 0.205% | RAM network inhibition [7] 7.51%

O=C(CN1CCN(c2ccccc2F)CC1)c1ccc2cc[nH]c2c1
inactive: growth inhibition [1] -12.6% | growth inhibition [2] -6.94% | viability increase [3] -4.1% | viability [4] 100% | viability [5] 84.7% | inhibition [6] 2.02% | RAM network inhibition [7] 0.99%

Cc1ccccc1NC(=O)CSc1[nH]c(=O)cc(C)c1C#N
inactive: growth inhibition [1] -1.3% | growth inhibition [2] 11.7% | viability increase [3] -0.42% | viability [4] 108% | viability [5] 101% | inhibition [6] 2.41% | RAM network inhibition [7] 1.7%

CSCC[C@@H](C(=O)Nc1ccc2c(c1)OCCO2)N1Cc2ccccc2C1=O
inactive: growth inhibition [1] 3.3% | growth inhibition [2] 1.73% | viability increase [3] -2.91% | viability [4] 99.3% | viability [5] 92.3% | inhibition [6] 0.83% | RAM network inhibition [7] 4.13%

CCOc1ccc(N(CC(=O)Nc2cccc(F)c2)S(=O)(=O)c2c(C)noc2C)cc1
inactive: growth inhibition [1] -3.51% | growth inhibition [2] -8.12% | viability increase [3] -5.24% | viability [4] 66.5% | viability [5] 56.2% | inhibition [6] 3.33% | RAM network inhibition [7] 5.5%

Cc1ccc(Cn2c(Sc3nnc(C)s3)nc3c2c(=O)[nH]c(=O)n3C)cc1
inactive: growth inhibition [1] -1.77% | growth inhibition [2] -4.4% | viability increase [3] -2.58% | viability [4] 85.8% | viability [5] 78.6% | inhibition [6] 2.5% | RAM network inhibition [7] 1.84%
